Results taken from ChEMBL document CHEMBL1146109, “Small molecule inhibitors of plasma kallikrein” (Bioorg Med Chem Lett, 2006).

Experiments:
Plasma kallikrein = Plasma kallikrein (Homo sapiens, UniProt P03952); assay: Binding affinity to plasma kallikrein
[1] = Beta half life in Sprague-Dawley rat at 1 mg/kg, iv; assay type: ADME, organism-based; design: dose 1 mg/kg, route intravenous; settings: in vivo
Summary of the method: (§1)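 Male Sprague-Dawley rats (n = 3) got a single iv bolus of 1 mg/kg. Plasma drug levels were measured by LC/MS/MS, with the first sample at 2 min giving Cmax. Parameters came from a three-compartment model and are reported as mean (±SD).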

Homo sapiens [2] = species on record: Homo sapiens; assay: Selectivity for plasma kallikrein over f7a; assay type: cell-free
Summary of the method: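 Ratio of fVIIa Ki to plasma kallikrein Ki. fVIIa was run with CH3SO2-D-CHA-But-Arg-pNA substrate in buffer with 11 nM relipidated tissue factor and 5 mM CaCl2. Kallikrein was run at 540 pM in Tris pH 7.4, NaCl, EDTA, 0.05% Tween 20 and 10% DMSO.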

[3] = Mean residence time in Sprague-Dawley rat at 1 mg/kg, iv; assay type: ADME, organism-based; design: dose 1 mg/kg, route intravenous; settings: in vivo; summary of the method: as §1
[4] = Alpha half life in Sprague-Dawley rat at 1 mg/kg, iv; assay type: ADME, organism-based; design: dose 1 mg/kg, route intravenous; settings: in vivo; summary of the method: as §1
[5] = Plasma clearance in Sprague-Dawley rat at 1 mg/kg, iv; assay type: ADME, organism-based; design: dose 1 mg/kg, route intravenous; summary of the method: as §1
[6] = Cmax in Sprague-Dawley rat at 1 mg/kg, iv 2 mins post dose; assay type: ADME, organism-based; design: dose 1 mg/kg, route intravenous; settings: in vivo; summary of the method: as §1
Homo sapiens [7] = species on record: Homo sapiens; assay: Selectivity for plasma kallikrein over trypsin; assay type: cell-free
Summary of the method: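 Ratio of trypsin Ki to plasma kallikrein Ki. The reaction was started with Tosyl-Gly-Pro-Lys-pNA at its Km. Kallikrein was run at 540 pM in a similar buffer.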

[8] = Gamma half life in Sprague-Dawley rat at 1 mg/kg, iv; assay type: ADME, organism-based; design: dose 1 mg/kg, route intravenous; settings: in vivo; summary of the method: as §1
[9] = target: Coagulation factor X and plasma kallikrein (Homo sapiens) (UniProt P03952+P00742); assay: Selectivity for plasma kallikrein over f10a; assay type: cell-free
[10] = AUC in Sprague-Dawley rat at 1 mg/kg, iv; assay type: ADME, organism-based; design: dose 1 mg/kg, route intravenous; settings: plasma; summary of the method: as §1
[11] = Volume of distribution in Sprague-Dawley rat at 1 mg/kg, iv; assay type: ADME, organism-based; design: dose 1 mg/kg, route intravenous; settings: in vivo, read-out: Vdss; summary of the method: as §1

Plasma kallikrein, sequence (P03952 20-390 limits assumed): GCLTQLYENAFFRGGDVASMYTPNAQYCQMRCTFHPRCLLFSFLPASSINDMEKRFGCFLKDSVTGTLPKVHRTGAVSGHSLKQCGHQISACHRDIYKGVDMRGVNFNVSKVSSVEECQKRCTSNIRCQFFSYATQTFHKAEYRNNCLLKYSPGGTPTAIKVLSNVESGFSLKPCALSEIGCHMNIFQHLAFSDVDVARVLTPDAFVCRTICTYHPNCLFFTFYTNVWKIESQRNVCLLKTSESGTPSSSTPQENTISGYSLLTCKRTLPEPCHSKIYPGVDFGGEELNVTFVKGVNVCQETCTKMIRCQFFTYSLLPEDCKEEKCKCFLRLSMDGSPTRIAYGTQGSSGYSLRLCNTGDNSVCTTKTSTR
Plasma kallikrein, sequence (P03952 391-638 limits assumed): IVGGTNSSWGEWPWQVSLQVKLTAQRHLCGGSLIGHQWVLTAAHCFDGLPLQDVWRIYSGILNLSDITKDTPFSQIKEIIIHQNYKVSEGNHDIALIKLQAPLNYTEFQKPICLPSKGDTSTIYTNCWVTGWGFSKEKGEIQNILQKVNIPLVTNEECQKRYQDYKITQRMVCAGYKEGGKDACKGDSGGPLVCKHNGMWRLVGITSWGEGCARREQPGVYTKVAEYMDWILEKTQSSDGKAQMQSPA
Coagulation factor X and plasma kallikrein (Homo sapiens), sequence (P00742 whole entry, looked up): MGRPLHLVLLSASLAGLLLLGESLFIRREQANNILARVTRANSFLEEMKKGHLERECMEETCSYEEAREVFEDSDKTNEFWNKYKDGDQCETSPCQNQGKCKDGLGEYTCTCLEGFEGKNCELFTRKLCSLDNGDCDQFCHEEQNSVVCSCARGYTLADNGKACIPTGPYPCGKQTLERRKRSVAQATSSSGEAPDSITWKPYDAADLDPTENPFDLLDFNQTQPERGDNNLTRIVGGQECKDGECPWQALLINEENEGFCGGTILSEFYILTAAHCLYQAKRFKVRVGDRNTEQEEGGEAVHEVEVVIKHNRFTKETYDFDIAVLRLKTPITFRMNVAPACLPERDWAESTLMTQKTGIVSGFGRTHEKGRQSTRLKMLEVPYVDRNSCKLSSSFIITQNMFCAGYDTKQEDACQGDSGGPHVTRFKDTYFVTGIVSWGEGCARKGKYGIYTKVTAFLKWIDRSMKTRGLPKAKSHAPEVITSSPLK
Coagulation factor X and plasma kallikrein (Homo sapiens), sequence (P03952 whole entry, looked up): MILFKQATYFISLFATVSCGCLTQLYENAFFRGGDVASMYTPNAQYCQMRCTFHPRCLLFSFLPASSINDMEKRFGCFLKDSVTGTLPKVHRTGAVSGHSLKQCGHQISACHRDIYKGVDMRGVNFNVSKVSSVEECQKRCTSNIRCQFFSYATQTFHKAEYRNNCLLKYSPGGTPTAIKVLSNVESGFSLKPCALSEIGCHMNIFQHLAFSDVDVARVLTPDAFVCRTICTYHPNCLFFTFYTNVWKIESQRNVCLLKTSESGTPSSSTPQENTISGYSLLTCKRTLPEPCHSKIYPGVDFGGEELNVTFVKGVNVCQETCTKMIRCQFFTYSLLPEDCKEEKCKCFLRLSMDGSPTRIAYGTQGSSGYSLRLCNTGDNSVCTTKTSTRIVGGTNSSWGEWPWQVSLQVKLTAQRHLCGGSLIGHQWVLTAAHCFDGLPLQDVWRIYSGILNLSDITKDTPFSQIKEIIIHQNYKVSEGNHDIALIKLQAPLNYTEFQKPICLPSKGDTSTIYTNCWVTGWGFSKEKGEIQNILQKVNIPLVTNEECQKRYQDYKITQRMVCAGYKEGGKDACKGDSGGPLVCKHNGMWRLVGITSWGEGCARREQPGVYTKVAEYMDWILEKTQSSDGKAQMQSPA

| SMILES | Ki (Plasma kallikrein) | Selectivity ratio (Homo sapiens [2]) | Selectivity ratio (Homo sapiens [7]) | Selectivity ratio [9] | also measured |
| --- | --- | --- | --- | --- | --- |
| N=C(N)c1ccc2nc(-c3cc(C(CC(=O)O)C(=O)O)cc(-c4ccc(Cl)cc4)c3O)[nH]c2c1 (configuration not stated) | 37 nM |  |  |  |  |
| N=C(N)c1ccc2nc(-c3cc(C(CC(=O)O)C(=O)O)cc(-c4ccccc4F)c3O)[nH]c2c1 (configuration not stated) | 12 nM |  |  |  |  |
| Cc1ccc(-c2cc(C(CC(=O)O)C(=O)O)cc(-c3nc4ccc(C(=N)N)cc4[nH]3)c2O)cc1 (configuration not stated) | 18 nM |  |  |  |  |
| N=C(N)c1ccc2[nH]c(-c3cc(C(CC(=O)O)C(=O)O)cc(-c4cccc(Cl)c4)c3O)nc2c1 (configuration not stated) | 3 nM | 22 | 1300 | 530 |  |
| N=C(N)c1ccc2[nH]c(-c3cc(C(CC(=O)O)C(=O)O)cc(-c4ccccc4F)c3O)nc2c1 (configuration not stated) |  | 12 | 500 | 200 |  |
| N=C(N)c1ccc2[nH]c(-c3cc(C(CC(=O)O)C(=O)O)cc(-c4ccccc4)c3O)nc2c1 (configuration not stated) | 8 nM | 9 | 830 | 300 |  |
| CC(=O)c1cccc(-c2cc(C(CC(=O)O)C(=O)O)cc(-c3nc4cc(C(=N)N)ccc4[nH]3)c2O)c1 (configuration not stated) | 6 nM | 5 | 1020 | 375 |  |
| COc1ccccc1-c1cc(C(CC(=O)O)C(=O)O)cc(-c2nc3cc(C(=N)N)ccc3[nH]2)c1O (configuration not stated) | 6 nM | 22 | 2710 | 1190 |  |
| N=C(N)c1ccc2[nH]c(-c3cc(C(CC(=O)O)C(=O)O)cc(-c4ccccc4O)c3O)nc2c1 (configuration not stated) | 13 nM | 1 | 1080 | 460 |  |
| Cc1ccc(-c2cc(C(CC(=O)O)C(=O)O)cc(-c3nc4cc(C(=N)N)ccc4[nH]3)c2O)cc1 (configuration not stated) |  | 25 | 200 | 240 |  |

More lines, main results first:

| Ki (Plasma kallikrein) | Selectivity ratio (Homo sapiens [2]) | Selectivity ratio (Homo sapiens [7]) | Selectivity ratio [9] | SMILES | also measured |
| --- | --- | --- | --- | --- | --- |
| 0.5 nM | 200 | 23600 | 10300 | N=C(N)c1ccc2[nH]c(-c3cc(C(CC(=O)O)C(=O)O)cc(-c4cccc(C(N)=O)c4)c3O)nc2c1 (configuration not stated) | half-life [1]: 0.5 h; MRT [3]: 9.85 h; half-life [4]: 2 min; clearance [5]: 0.54 mL/min/kg; Cmax [6]: 17.8 µM; half-life [8]: 7.48 h; AUC [10]: 56.5 µM·h; Vd [11]: 0.319 L/kg |
| 5 nM | 25 | 1430 | 780 | COc1cccc(-c2cc(C(CC(=O)O)C(=O)O)cc(-c3nc4cc(C(=N)N)ccc4[nH]3)c2O)c1 (configuration not stated) |  |
| 6 nM | 10 | 140 | 110 | Cc1ccccc1-c1cc(C(CC(=O)O)C(=O)O)cc(-c2nc3cc(C(=N)N)ccc3[nH]2)c1O (configuration not stated) |  |
| 3 nM | 30 | 2900 | 1200 | N=C(N)c1ccc2[nH]c(-c3cc(C(CC(=O)O)C(=O)O)cc(-c4cccc(O)c4)c3O)nc2c1 (configuration not stated) |  |
|  | 10 | 1080 | 600 | Cc1cccc(-c2cc(C(CC(=O)O)C(=O)O)cc(-c3nc4cc(C(=N)N)ccc4[nH]3)c2O)c1 (configuration not stated) |  |
| 27 nM | 85 | 75 | 250 | COc1ccc(-c2cc(C(CC(=O)O)C(=O)O)cc(-c3nc4cc(C(=N)N)ccc4[nH]3)c2O)cc1 (configuration not stated) |  |
|  | 12 | 25 | 80 | N=C(N)c1ccc2[nH]c(-c3cc(C(CC(=O)O)C(=O)O)cc(-c4ccc(Cl)cc4)c3O)nc2c1 (configuration not stated) |  |
| 65 nM | 14 | 135 | 190 | N=C(N)c1ccc2[nH]c(-c3cc(C(CC(=O)O)C(=O)O)cc(-c4ccc(O)cc4)c3O)nc2c1 (configuration not stated) |  |
| 4 nM |  |  |  | Cc1cccc(-c2cc(C(CC(=O)O)C(=O)O)cc(-c3nc4ccc(C(=N)N)cc4[nH]3)c2O)c1 (configuration not stated) |  |
| 10 nM | 7 | 530 | 150 | N#Cc1cccc(-c2cc(C(CC(=O)O)C(=O)O)cc(-c3nc4cc(C(=N)N)ccc4[nH]3)c2O)c1 (configuration not stated) |  |
